Most compounds without a hit are left out; they make up all but 1.2% or so of the library.
ASAP1 inh – inhibitors of human ASAP1 ArfGAP activity, primary screen, biochemical, fluorescence polarization; Arf-GAP with SH3 domain, ANK repeat and PH domain-containing protein 1 (Homo sapiens), …; ASAP1-stimulated ARF1 GTP hydrolysis, GDP FP detection; inhibition, % at 16.5 µM; 360,000 compounds, 0.19% hits; in the data active = inhibition above about 25%;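 also: 0% = vehicle with enzyme and substrate and 100% = no enzyme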
NPR2 activator – human GC-B receptor activators, primary screen, HEK293 GC-B cells, cGMP TR-FRET, EC30 CNP; 0% at EC30 CNP, 100% saturating CNP; Atrial natriuretic peptide receptor 2 (Homo sapiens), P20594; activation, % at 10 µM; 370,000 compounds, 0.11% hits;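 active = activation at 10 µM reaching about 35% in either raw or pattern-adjusted values, limit read from the data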
Target sequence (P20594 whole entry, looked up): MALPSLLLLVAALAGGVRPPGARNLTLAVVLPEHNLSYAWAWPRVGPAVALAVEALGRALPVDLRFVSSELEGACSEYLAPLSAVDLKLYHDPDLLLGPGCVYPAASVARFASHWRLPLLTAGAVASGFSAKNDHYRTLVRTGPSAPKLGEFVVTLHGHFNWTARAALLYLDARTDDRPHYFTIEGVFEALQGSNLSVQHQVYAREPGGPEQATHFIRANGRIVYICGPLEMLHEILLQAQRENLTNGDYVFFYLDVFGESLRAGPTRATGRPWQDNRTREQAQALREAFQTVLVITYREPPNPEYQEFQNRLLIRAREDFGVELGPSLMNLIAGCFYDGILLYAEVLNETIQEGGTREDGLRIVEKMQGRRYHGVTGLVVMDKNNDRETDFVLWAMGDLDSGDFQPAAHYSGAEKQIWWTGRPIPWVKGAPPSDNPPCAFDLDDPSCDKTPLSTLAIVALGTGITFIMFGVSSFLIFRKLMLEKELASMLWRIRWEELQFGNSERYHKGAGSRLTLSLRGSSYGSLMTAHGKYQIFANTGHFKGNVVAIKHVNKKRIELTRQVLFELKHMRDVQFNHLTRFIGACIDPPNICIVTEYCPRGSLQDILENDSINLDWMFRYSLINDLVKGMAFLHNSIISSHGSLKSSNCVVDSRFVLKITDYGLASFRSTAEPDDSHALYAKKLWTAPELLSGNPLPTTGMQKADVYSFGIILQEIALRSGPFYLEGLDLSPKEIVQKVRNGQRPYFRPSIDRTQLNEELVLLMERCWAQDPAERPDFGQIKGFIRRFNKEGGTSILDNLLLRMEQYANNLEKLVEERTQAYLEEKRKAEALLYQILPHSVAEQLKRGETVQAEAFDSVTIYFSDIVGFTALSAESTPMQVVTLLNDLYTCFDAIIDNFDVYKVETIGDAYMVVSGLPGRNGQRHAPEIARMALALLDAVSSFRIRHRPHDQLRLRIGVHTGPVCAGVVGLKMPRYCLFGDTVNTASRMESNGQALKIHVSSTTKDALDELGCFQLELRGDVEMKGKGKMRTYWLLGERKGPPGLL
core dimer inh – inhibitors of HCV core protein dimerization, primary screen, biochemical, TR-FRET, high-throughput; AID 1899, 2009; inhibition, % at 5 µM; 300,000 compounds, 0.33% hits; TR-FRET GST/Flag-core106 dimerization, 1536-well;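 active = inhibition above the mean of all tested compounds plus 3 SD, set per screening campaign, cut at about 45% in these data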
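Test system: GST/Flag-tagged HCV core106 proteins; Medium: KF-containing HEPES buffer, pH 7.45, DTT, CHAPS, BSA; Times: compound-protein-antibody incubation 4 h at 22.5 °C; Detection: TR-FRET 671 and 617 nm emission; Benchmarks: wells lacking GST-core106 and wells with excess unlabelled core106.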
Fh CTSL1 inh – Fasciola hepatica cathepsin L1 inhibitors, primary screen, counter-screen for PFM18AAP inhibitor project, biochemical, QFRET, fluorogenic peptide substrate | recombinant F. hepatica cathepsin L1, Z-Leu-Arg-MCA fluorescence | inhibition, % at 5.96 µM | 300,000 compounds, 0.49% hits | AID 1906, 2009;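 active = inhibition above the mean of all tested compounds plus 3 SD, set per screening campaign, cut at about 17% in these data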;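 also: 0% = plate median of test compound wells and 100% = 1 µM Z-Phe-Ala-diazomethylketone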
ARFGAP1 inhibitor – inhibitors of rat ARFGAP1 GAP activity, primary screen, biochemical, fluorescence polarization, GDP tracer; AID 651572, 2012; Arfgap1-stimulated ARF1 GTP hydrolysis, GDP FP detection; ADP-ribosylation factor GTPase-activating protein 1 (Rattus norvegicus), Q62848; inhibition, % at 16.5 µM; 360,000 compounds, 0.26% hits;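 active = inhibition above a per-plate limit, mean inhibition of low control wells plus 3 SD, cut at about 25% in these data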;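 also: 0% = DMSO wells with enzyme and 100% = wells lacking Arfgap1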
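Material – truncated rat Arfgap1 GAP domain · Buffer or medium – HEPES-based buffer, pH 7.5 · Reagent – human ARF1(Δ1-17)-GTP substrate · Dosing – 16.5 µM single point, 1.26% DMSO · Schedule – GTP hydrolysis reaction 2 h at 25 °C · Technique – GDP detection by fluorescence polarization · Benchmarks – No-Arfgap1 wells (100%) versus DMSO full-reaction wells (0%) · Repeats – single replicate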
GC-A act – GC-A stimulated cGMP production enhancers – HEK293 GC-A cells, cGMP TR-FRET, EC30 ANP, primary screen; 370,000 compounds, 0.14% hits; activation, % at 10 µM; 0% at EC30 ANP, 100% saturating ANP; Atrial natriuretic peptide receptor 1 (Homo sapiens), P16066; in the data active = activation above about 40%
ASAP1 inh confirm – ASAP1 GAP activity inhibitors, confirmation, biochemical, fluorescence polarization, human, triplicate | shares compounds with ASAP1 inh | ASAP1-stimulated Arf1 GTPase, GDP fluorescence polarization | inhibition, % at 16.5 µM | 620 compounds, 37% hits | AID 624431, 2012;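 active = mean inhibition over triplicates exceeds the hit threshold derived for the earlier primary screening run, cut at about 25% in these data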
ARFGAP1 confirm – ARFGAP1 inhibitor hit confirmation, biochemical, fluorescence polarization, triplicate; shares compounds with ARFGAP1 inhibitor; inhibition, % at 16.5 µM; ARFGAP1-stimulated ARF1 GTP hydrolysis, GDP tracer FP; 890 compounds, 30% hits;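 active = average inhibition over triplicates above the hit cutoff set in the earlier primary screen, cut at about 25% in these data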;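 also: 0% = Arfgap1 plus ARF1-GTP with DMSO and 100% = wells lacking Arfgap1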
* = called active by the depositor.

O=C(/C=C/c1ccco1)Nc1ccc(-c2nc3ccccc3[nH]2)cc1 was read as ASAP1 inh 28*, NPR2 activator -2, core dimer inh 5, Fh CTSL1 inh 2, ARFGAP1 inhibitor 88*, GC-A act 0, ASAP1 inh confirm 71* and ARFGAP1 confirm 139*.
Screening CCCCCCCNC(=O)C1(CC2CC(c3cccc(Br)c3)=NO2)CCN(C(=O)C2CCCC2)CC1 (stereo not given) returned ASAP1 inh 4, NPR2 activator 2, core dimer inh 3, Fh CTSL1 inh -2, ARFGAP1 inhibitor 2 and GC-A act 1.
`CCN(CC)c1ccc(C(=C2C=CC(=[N+](CC)CC)C=C2)c2ccc(S(=O)(=O)O)cc2S(=O)(=O)[O-])cc1` gave ASAP1 inh 119*, NPR2 activator -72, ARFGAP1 inhibitor 121*, GC-A act -47, ASAP1 inh confirm 118* and ARFGAP1 confirm 132*.
Screening O=C(O)C/C(=C\c1cccc(NC(=O)c2ccccc2Cl)c1)c1nc2ccccc2s1 returned ASAP1 inh -4, NPR2 activator 0, core dimer inh 18, Fh CTSL1 inh 3, ARFGAP1 inhibitor 0 and GC-A act -3.
Screening CC1=CC2=NC(=O)/C(=C\c3ccc(-c4cccc(Cl)c4)o3)C(=N)N2O1 returned ASAP1 inh 58*, NPR2 activator -1, core dimer inh 11, Fh CTSL1 inh 4, ARFGAP1 inhibitor 41*, GC-A act 1, ASAP1 inh confirm 87* and ARFGAP1 confirm 131*.
`C/C(=N\NC(=O)c1cc(-c2cccc([N+](=O)[O-])c2)n[nH]1)c1ccccc1O` gave ASAP1 inh 136*, NPR2 activator -2, core dimer inh 20, Fh CTSL1 inh -2, ARFGAP1 inhibitor 54*, GC-A act 6, ASAP1 inh confirm 150* and ARFGAP1 confirm 152*.
For O=C(O)c1ccc(Nc2nc(-c3cc4ccccc4oc3=O)cs2)cc1O the results were ASAP1 inh 25*, NPR2 activator -10, ARFGAP1 inhibitor 27*, GC-A act 4, ASAP1 inh confirm 33* and ARFGAP1 confirm 45*.
Screening CCOC(=O)c1nn(-c2ccc(C)c(Cl)c2)c(=O)c(C#N)c1C returned ASAP1 inh -5, NPR2 activator -1, core dimer inh 3, Fh CTSL1 inh 2, ARFGAP1 inhibitor 1 and GC-A act 5.
`CC1OC2CC(=O)OC2C2=C1C(=O)c1c(O)cccc1C2=O` (stereo not given) gave ASAP1 inh 37*, NPR2 activator 16, ARFGAP1 inhibitor 0, GC-A act 20 and ASAP1 inh confirm 13.
CCN(CC)CCN(C(=O)CCS(=O)(=O)c1ccccc1)c1nc2cc(OC)c(OC)cc2s1 was read as ASAP1 inh 3, NPR2 activator -4, core dimer inh -14, Fh CTSL1 inh 7, ARFGAP1 inhibitor 4 and GC-A act -7.
`Cc1cccc(/N=C/c2sc3ccccc3c2O)n1` gave ASAP1 inh 28*, NPR2 activator -5, core dimer inh -21, Fh CTSL1 inh 0, ARFGAP1 inhibitor 21, GC-A act 0 and ASAP1 inh confirm 16.
Screening CC1(C(=O)Nc2ccc3c(c2)OCCO3)CCN1Cc1ccc2ccccc2c1 (stereo not given) returned ASAP1 inh -12, NPR2 activator 3, ARFGAP1 inhibitor 2 and GC-A act -4.
`CCc1ccc(N2C(=O)C(Cl)=C(N3CCCCCC3)C2=O)cc1` gave ASAP1 inh -1, NPR2 activator -2, ARFGAP1 inhibitor 14 and GC-A act 1.
Screening Cc1cc2oc3ccc(NCCCn4ccnc4)cc3c(=O)c2cc1C returned ASAP1 inh 79*, NPR2 activator -2, core dimer inh -19, Fh CTSL1 inh 1, ARFGAP1 inhibitor 115*, GC-A act 8, ASAP1 inh confirm 127* and ARFGAP1 confirm active.
Screening Cc1[nH]c2c(ccc3cccnc32)c1C returned ASAP1 inh -1, NPR2 activator 3, core dimer inh 3, Fh CTSL1 inh -4, ARFGAP1 inhibitor -3 and GC-A act 5.
`N#Cc1cccc(Cn2ccc3ccc(-c4ccc5ccn(Cc6cccc(C#N)c6)c5c4)cc32)c1` gave NPR2 activator 2 and GC-A act -4.
Screening O=C(O)CC1Sc2ccccc2NC1=O (stereo not given) returned ASAP1 inh -2, NPR2 activator -3, core dimer inh -7, Fh CTSL1 inh -3, ARFGAP1 inhibitor 8 and GC-A act -1.
Screening CC(C)c1ccc(-c2c(C#N)c(N)nc(SCC(=O)N3CCCCCC3)c2C#N)cc1 returned ASAP1 inh -7, NPR2 activator 5, core dimer inh 11, Fh CTSL1 inh 2, ARFGAP1 inhibitor -1 and GC-A act 29.
CC(=O)Nc1ccc(NC(=O)c2ccc(-c3ccc([N+](=O)[O-])cc3)o2)cc1 was read as ASAP1 inh 130*, NPR2 activator 3, core dimer inh 21, Fh CTSL1 inh 3, ARFGAP1 inhibitor 62*, GC-A act 5, ASAP1 inh confirm 164* and ARFGAP1 confirm active.

High-throughput results as filed in PubChem.
